Screening results from PubChem BioAssay.
TLR4-MyD88 BLA – blocks binding of human TLR4 to MyD88; O00206+Q99836; HeLa CL3-4 TLR4/MyD88 BLA complementation, FRET ratio; inhibition, % at 8.4 µM; 0.18% of 200,000 active; AID 861; in the data active means inhibition above about 25%;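 further: 0% = vehicle and 100% = reference inhibitor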
Target sequence (O00206 whole entry, looked up): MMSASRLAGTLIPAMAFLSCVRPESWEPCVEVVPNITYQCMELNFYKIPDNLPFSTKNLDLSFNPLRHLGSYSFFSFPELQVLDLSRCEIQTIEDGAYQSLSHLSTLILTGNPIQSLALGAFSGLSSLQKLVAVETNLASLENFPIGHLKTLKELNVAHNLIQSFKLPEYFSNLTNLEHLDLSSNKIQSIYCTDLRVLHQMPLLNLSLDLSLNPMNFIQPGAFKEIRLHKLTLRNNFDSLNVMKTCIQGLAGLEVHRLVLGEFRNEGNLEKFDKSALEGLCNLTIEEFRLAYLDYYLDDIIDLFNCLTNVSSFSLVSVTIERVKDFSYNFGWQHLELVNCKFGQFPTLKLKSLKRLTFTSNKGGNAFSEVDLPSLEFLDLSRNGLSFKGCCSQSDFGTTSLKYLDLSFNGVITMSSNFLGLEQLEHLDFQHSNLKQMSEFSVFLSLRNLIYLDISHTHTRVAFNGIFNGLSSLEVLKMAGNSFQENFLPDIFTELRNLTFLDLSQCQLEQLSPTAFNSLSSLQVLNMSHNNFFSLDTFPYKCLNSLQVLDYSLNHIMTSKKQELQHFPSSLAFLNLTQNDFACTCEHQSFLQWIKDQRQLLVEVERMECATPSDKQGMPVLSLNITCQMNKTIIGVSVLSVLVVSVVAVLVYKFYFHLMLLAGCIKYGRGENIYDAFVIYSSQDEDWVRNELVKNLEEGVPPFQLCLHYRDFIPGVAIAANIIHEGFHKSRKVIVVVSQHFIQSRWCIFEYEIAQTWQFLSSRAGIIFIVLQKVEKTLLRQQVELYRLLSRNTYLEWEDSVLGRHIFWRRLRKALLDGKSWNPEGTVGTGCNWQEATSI
Target sequence (Q99836 whole entry, looked up): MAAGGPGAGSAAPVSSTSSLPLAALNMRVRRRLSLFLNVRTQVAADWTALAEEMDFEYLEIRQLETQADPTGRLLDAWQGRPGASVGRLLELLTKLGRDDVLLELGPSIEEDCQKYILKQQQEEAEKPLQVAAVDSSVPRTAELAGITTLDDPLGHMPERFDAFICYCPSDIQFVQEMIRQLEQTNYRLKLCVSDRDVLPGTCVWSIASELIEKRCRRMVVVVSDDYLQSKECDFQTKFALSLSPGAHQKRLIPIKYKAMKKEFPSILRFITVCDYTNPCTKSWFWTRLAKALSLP
CHOP UPR activ – activators of apoptotic arm of unfolded protein response (CHOP). 0.34% of 330,000 active. AID 449763. activation, % at 10 µM. CHO-CHOP luciferase reporter, UPR activation, luminescence; percent of tunicamycin response over DMSO baseline;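 active means at 10 µM dose, activation of 40% or more, normalized to positive control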;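 further: 100% = tunicamycin at 10 µg/mL and 0% = DMSO alone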
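assay system = CHO CHOP reporter cells | amount = 500 CHO-CHOP cells per well | buffer or medium = F12 with 10% FBS | incubation = 16-18 h cell attachment, then 6 h compound exposure, 37 °C | detection = luminescence read with Steady-Glo | read-out = percent activation relative to tunicamycin control | controls = tunicamycin high control, DMSO low control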
TLR9-MyD88 inh – inhibitors of human TLR9-MyD88 binding | AID 504734 | inhibition, % at 4.98 µM | 0.21% of 340,000 active | Q9NR96+Q99836 | CHO BLA complementation TLR9-MyD88, CCF4 FRET ratio;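 active means inhibition above the mean over all tested compounds plus 3 SD, cut at about 21% in these data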;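 further: 0% = DMSO only wells and 100% = clavulanate BLA inhibitor control wells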
NOD2-RIPK2 inh – inhibitors of human NOD2-RIPK2 interaction. O43353. CHO BLA complementation NOD2-RIPK2, CCF4 ratio. 0.38% of 360,000 active. inhibition, % at 4.98 µM; in the data active means inhibition above about 21%;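 further: 0% = vehicle only and 100% = reference blocker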
XBP1 UPR activ – activators of adaptive arm of unfolded protein response (XBP1) | activation, % at 20 µM | CHO-XBP1 luciferase reporter, IRE1-XBP1 UPR activation, luminescence; percent of tunicamycin response, DMSO as zero | AID 463104 | 0.33% of 330,000 active;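 active means versus positive control, 20 µM dose yields 30% or more activation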;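 further: 100% = tunicamycin at 10 µg/mL and 0% = DMSO only wells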
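Material – CHO cell line with stable XBP1 luciferase reporter · Buffer or medium – F12 plus 10% FBS · Compound – single point, 20 µM final compound, 1% DMSO · Schedule – 16-18 h cell attachment at 37 °C, then 6 h compound exposure · Signal – Steady-Glo luminescence read · Benchmarks – high control tunicamycin 10 µg/mL final, low control DMSO vehicle only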
CHOP inhibitor – blocks CHOP induction under ER stress; CHO-K1 CHOP-promoter luciferase, tunicamycin-induced, 15-18 h; inhibition, % at 10 µM; 3.8% of 220,000 active; AID 2732;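 active means compounds that reduced the stress-induced luciferase reporter signal by more than about 70% of percent inhibition, limit read from the data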;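 further: 0% = tunicamycin plus vehicle and 100% = wells without tunicamycin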
CHOP confirm – confirmation of CHOP induction inhibitors; shares compounds with CHOP inhibitor; inhibition, % at 10 µM; CHO-CHOP promoter luciferase reporter, tunicamycin-induced, luminescence; 45% of 2,100 active; AID 504437;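 active means mean of three repeat readings of reporter signal inhibition above a set limit, cut at about 70% in these data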;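 further: 0% = tunicamycin plus vehicle and 100% = wells lacking tunicamycin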
The depositor's hits bear a star; · = not tested or not shown. This excerpt belongs to a sample that is enriched for hits.

SMILES	TLR4-MyD88 BLA	CHOP UPR activ	TLR9-MyD88 inh	NOD2-RIPK2 inh	XBP1 UPR activ	CHOP inhibitor	CHOP confirm
C/C(=N\N=C1\NC(=O)C(CC(=O)Nc2ccc(C)c(Cl)c2)S1)C(C)(C)C (centres undefined)	0	-2	6	-2	-1	106*	107*
C[C@H](NC(=O)c1[nH]cnc1C(=O)Nc1ccc(Cl)cc1)C(=O)OC(C)(C)C	·	1	-14	-9	-2	105*	91*
Cc1cccc(NS(=O)(=O)c2ccc(C3CCCCC3)cc2)c1	7	-1	1	-5	3	107*	132*
CC(C)c1ccc(O)c(NC(=S)NC(=O)CCc2ccccc2)c1	1	0	3	8	-1	106*	110*
Cc1ccc(-c2nnc(SCC(=O)Nc3ccc(S(=O)(=O)N4CCCCCC4)cc3)o2)cc1	-15	0	-8	-5	0	101*	36
Cc1[nH]c2ccccc2c1C(=O)CN1CCCCC1CCO (centres undefined)	-1	0	-8	1	0	1	·
Cc1ccc(NC(=O)O/N=C/c2c(C)nn(C(C)(C)C)c2C)cc1Cl	·	-10	3	-1	-11	99*	120*
CCCCNS(=O)(=O)c1ccc2nc(-c3cccnc3)cc(C(=O)NC(C)C)c2c1	10	2	-7	7	-2	5	·
COc1ccc(N=C2NC(=O)/C(=C\c3ccco3)S2)cc1	3	3	-3	9	4	-13	·
CC(C)(C)C1C/C(=C/c2ccccn2)C(=O)/C(=C/c2ccccn2)C1 (centres undefined)	0	-9	1	27*	-7	109*	137*
OC(c1ccc(OCc2ccccc2)cc1)c1nnc(-c2ccccc2)o1 (centres undefined)	4	-2	-2	9	-3	97*	-33
Cc1cc(=O)[nH]c(N=N/C(=N/Nc2ccc(O)cc2)c2ccccc2)n1	-1	3	8	-6	0	50	·
CC(C)COc1ccc(C(=O)Nc2ccc(NC(=O)c3ccco3)c(Cl)c2)cc1	-11	-2	-1	-3	6	101*	69
CCCCOP(=O)(OCCCC)C1(NS(=O)(=O)c2ccccc2)C=CC(=O)c2ccccc21 (centres undefined)	6	1	2	7	-1	96*	63
COc1ccc(C(C(=O)NC2CCCCC2)N(C(=O)CCl)c2ccc(Cl)cc2)cc1 (centres undefined)	-8	1	7	-2	-4	107*	27
Cc1cccc(NC(=S)NC(NC(=O)OCc2ccccc2)C(Cl)(Cl)Cl)c1 (centres undefined)	4	2	-27	-3	-4	106*	103*
Cc1cc(OCC(=O)NCCN2CCOCC2)c2c(C)c(C)c(=O)oc2c1	·	-1	-22	-4	-2	·	·
Cn1nnnc1Sc1ncnc2scc(-c3cccs3)c12	·	16	0	·	-2	·	·
Cc1ccc(C(=O)Nc2ccc(N3CCN(C(=O)c4cccs4)CC3)cc2)c(Cl)c1	·	-2	0	-1	-4	·	·
COC(=O)Cn1c(=NC(=O)c2nc3ccccc3s2)sc2cc(S(N)(=O)=O)ccc21	-13	2	-11	-12	4	104*	-30
COc1ccccc1CNC(=O)c1cn(C)c2ccc(S(=O)(=O)N3CCCC3)cc2c1=O	-10	1	-18	-6	-2	106*	52
Cc1ccc(SCCNS(=O)(=O)c2ccc(F)cc2)cc1	-16	2	4	-45	-1	97*	6
COc1ccc(CCNC(=O)CNC(=O)c2ccccc2Br)cc1OC	·	-1	6	0	0	·	·
Nc1cc(-c2ccc(Cl)cc2)nn1S(=O)(=O)c1ccc(Cl)cc1	-7	1	0	-14	-1	108*	7
CCOC(=O)c1csc(NC(=O)CC2CCCC2)n1	-3	1	11	-2	4	36	·
SMILES	TLR4-MyD88 BLA	CHOP UPR activ	TLR9-MyD88 inh	NOD2-RIPK2 inh	XBP1 UPR activ	CHOP inhibitor	CHOP confirm
COC(=O)c1ccc(COc2ccc(/C=C(\C#N)c3nc4ccccc4[nH]3)cc2OC)o1	0	4	9	8	8	38	·
CCOC(=O)CNC(=O)Cn1cnc2c(nnn2-c2ccccc2)c1=O	·	1	-5	-3	-1	·	·
COc1ccc(NC(=O)c2cc3n(n2)C(C(F)(F)F)CC(c2ccc4c(c2)OCO4)N3)cc1OC (centres undefined)	15	0	5	0	-3	62	·
COc1ccccc1CN(C)CC(=O)NC1CCCc2ccccc21 (centres undefined)	5	-3	-6	-8	-1	10	·
CC1CCCC/C1=N\Nc1ccc(S(N)(=O)=O)cc1[N+](=O)[O-] (centres undefined)	-3	1	-17	-9	1	48	·
CCOc1ccccc1NC(=O)Cn1cnc2c(cnn2-c2ccc(C)c(C)c2)c1=O	4	2	6	-3	11	23	·
Cc1cccc(/C=C/c2nc3ccccc3c(=O)[nH]2)c1	5	4	7	-12	3	102*	121*
COC(=O)[C@]12CCCCC=C1N(CCC1=CCCCC1)C(=O)[C@H](CC(=O)NCc1cccc(C(F)(F)F)c1)C2	·	·	·	4	·	·	·
CCOC(=O)c1c(-c2ccc(C)o2)csc1NC(=O)CN1CCOCC1	0	0	-9	0	6	7	·
CCc1ccc(OCC(=O)NC(NC(=S)Nc2ccccc2)C(Cl)(Cl)Cl)cc1 (centres undefined)	4	4	0	-10	0	105*	105*
Cc1cc(C(=O)N/N=C/c2ccc([N+](=O)[O-])o2)c(C)o1	·	2	-6	4	-2	-13	·
CCc1ccc2c(COC(=O)c3n[nH]c4ccccc34)cc(=O)oc2c1	-7	1	-11	-6	1	100*	18
C=CCc1cccc(/C=N/NC(=O)CCC(=O)Nc2ccc(C)cc2)c1O	-7	-1	0	-8	-1	98*	69
O=C(Nc1ccccc1)c1sc(Cl)nc1-c1ccccc1	5	2	-14	1	2	9	·
COc1ccc(NS(=O)(=O)c2ccc3oc(SCc4ccc(F)cc4)nc3c2)cc1	1	-1	8	2	0	96*	58
CC(C)(C)S(=O)N1Cc2cc(C(=O)N3CCc4ccccc4C3)nc(-c3cccc(-c4ccncc4)c3)c2[C@H]1CCO (some centres undefined)	·	·	·	-1	·	·	·
CC(=O)Nc1cc(-c2cccc(C(=O)NCCO)c2)cn2c(-c3cccc(C(F)(F)F)c3)cnc12	·	·	·	1	·	·	·
